# Source: PubChem (The Scripps Research Institute Molecular Screening Center)
# PLCb3 inh – inhibitors of human phospholipase C beta3; Purified PLC-beta3, fluorogenic substrate, fluorescence; inhibition, % at 12.2 µM; hit rate 0.18% among 370,000; in the data active = inhibition above about 11%;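 note: 0% = median of compound wells on plate and 100% = full blocker control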
# Tn6 DDE FP – disrupts Tn6 cyclic peptide binding to fibrin D-Dimer-E complex. inhibition, % at 8.3 µM. Fibrin DD(E) TRITC-Tn6 fluorescence polarization displacement. hit rate 0.21% among 370,000;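 active = inhibition above a per-campaign cutoff: mean of compounds within control limits plus 3 SD, cut at about 15% in these data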;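 note: 0% = median of all compound wells on the plate and 100% = blocking peptide control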
# Tn7 DDE FP – inhibitors of Tn7 peptide binding to human fibrin DD(E); P02675; FP displacement of FITC-Tn7 peptide from fibrin DD(E); 0% = median of compound wells per plate; inhibition, % at 8.3 µM; hit rate 0.13% among 370,000; AID 720508;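 active = inhibition above the mean of compounds falling within the control limits plus 3 SD of them, cut at about 14% in these data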;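 note: 0% = plate median of compound wells and 100% = 10 µM Aha-Tn7 peptide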
#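 Assay system: Human clot-derived fibrin DD(E) complex | Buffer or medium: Tris/NaCl/CaCl2 buffer, pH 7.8 | Repeats: One replicate per compound | Benchmarks: Aha-Tn7 high control | Measure: % inhibition scaled between sample-field median and high-control FP | Schedule: 10 min plus 3 h, room temperature | Signal: Fluorescence polarization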
# ADAM17 inh – inhibits human ADAM17; P78536; recombinant ADAM17, EDANS/DABCYL FRET peptide cleavage; inhibition, % at 6.95 µM; hit rate 0.83% among 370,000; AID 720648;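 active = inhibition above the mean of compounds lying between control limits plus 3 SD, set per campaign, cut at about 8.5% in these data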;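 note: 0% = DMSO-only wells as the low control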
# PLC-gamma1 inh – PLC-gamma1 (human) inhibition, primary screen; purified PLC-gamma1, fluorogenic substrate, fluorescence; inhibition, % at 12.2 µM; P19174; hit rate 0.84% among 370,000; in the data active = inhibition above about 9.5%
# ADAM10 inh – ADAM10 inhibition, QFRET primary screen; inhibition, % at 7 µM; O14672; recombinant ADAM10, EDANS/DABCYL FRET peptide cleavage, 3 h; hit rate 0.62% among 370,000;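 active = inhibition above a per-campaign cutoff equal to the mean of compounds falling between control-based bounds plus 3 SD, cut at about 20% in these data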;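 note: 0% = DMSO wells while the 100% control is not disclosed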
# Target sequence (O14672 214-748 limits assumed): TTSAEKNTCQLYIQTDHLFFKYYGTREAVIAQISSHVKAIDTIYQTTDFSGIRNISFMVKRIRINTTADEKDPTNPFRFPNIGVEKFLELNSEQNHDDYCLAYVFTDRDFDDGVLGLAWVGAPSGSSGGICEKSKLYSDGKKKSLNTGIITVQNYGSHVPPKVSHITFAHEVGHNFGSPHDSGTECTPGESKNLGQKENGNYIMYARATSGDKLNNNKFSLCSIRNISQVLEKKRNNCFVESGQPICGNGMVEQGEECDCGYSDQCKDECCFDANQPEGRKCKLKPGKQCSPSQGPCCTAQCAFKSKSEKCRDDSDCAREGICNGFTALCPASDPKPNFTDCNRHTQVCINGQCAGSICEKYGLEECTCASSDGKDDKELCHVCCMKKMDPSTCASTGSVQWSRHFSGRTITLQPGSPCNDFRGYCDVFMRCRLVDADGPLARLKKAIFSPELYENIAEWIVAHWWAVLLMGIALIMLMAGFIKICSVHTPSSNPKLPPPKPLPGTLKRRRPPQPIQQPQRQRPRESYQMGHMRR
# Tn6 DDE ctr – counter-screen hit for Tn6 peptide-fibrin DD(E) binding disruption | inhibition, % at 8.3 µM | shares compounds with Tn6 DDE FP | hit rate 2% among 680 | AID 720621 | TRITC-Tn6 fluorescence polarization displacement; 0% = median of compound wells, not DMSO;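 active = inhibition above the mean of test compounds lying between the control limits plus 3 SD of those, cut at about 14% in these data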;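 note: 0% = median of compound wells and 100% = wells with Aha-Tn7 blocking peptide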
# Tn6 DDE conf – DD(E)-Tn6 binding inhibition, FP confirmation | inhibition, % at 8.3 µM | FP displacement of TRITC-Tn6 peptide from DD(E); 0% = per-plate median of test wells | hit rate 10% among 680 | shares compounds with Tn6 DDE FP;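 active = inhibition above the mean of compounds lying within the control limits plus 3 SD, cut at about 16% in these data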;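 note: 100% = high control wells holding a competing inhibitor peptide at 10 µM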
# Active calls of the source: *; i = inactive; . = no result given. Most compounds without a hit are left out; they make up all but 2.3% or so of the library.
SMILES,PLCb3 inh,Tn6 DDE FP,Tn7 DDE FP,ADAM17 inh,PLC-gamma1 inh,ADAM10 inh,Tn6 DDE ctr,Tn6 DDE conf
COC(=O)c1ccc(Cn2c(C)c(C(=O)NCc3cccc(C(F)(F)F)c3)sc2=O)o1,-1,17*,5,-2,-1,0,5,-3
Cc1cc2cc(CNC(=O)Nc3cccc(Cl)c3)ccc2n1C,-27,70*,3,-1,-21,-11,6,18*
CC(C)=CCC/C(C)=C/CN1CC(=O)N2[C@H](C[C@@]3(n4ccc5ccccc54)c4ccccc4N(S(=O)(=O)c4ccccc4)[C@@H]23)C1=O,1,-4,-11,3,0,3,.,.
CC(C)CCn1c(=O)c2ccccc2n2c(CN3CCOCC3)nnc12,-4,16*,-2,-1,0,-10,1,0
C[C@H]1C2CC(OC(=O)NCCCc3ccccc3)C(C2)[C@H]2CCCCN21 (some centres undefined),-1,9,0,-4,-1,-10,.,.
COc1ccc(-c2cc(C(=O)Nc3ccccc3)on2)cc1,5,22*,-2,-2,4,-8,3,-1
O=S1(=O)CC2c3ccccc3CN2CN1Cc1ccccc1 (centres undefined),-12,-4,1,-6,-7,-11,.,.
O=C(c1ccc(F)cc1F)N1CCC(Oc2cccnc2)CC1,0,-4,0,6,-1,4,.,.
CC(=O)Nc1ccc(S(=O)(=O)Nc2ccc3c(c2)OCCO3)cc1Cl,-3,0,-5,0,0,5,.,.
NS(=O)(=O)c1ccc(Nc2ccc3cc(S(=O)(=O)N4CCCCC4)ccc3n2)cc1,i,36*,-7,-364,i,i,5,-21
S=c1[nH]nc(-c2n[nH]c3c2CCC3)n1N=Cc1c2ccccc2cc2ccccc12,-97,2,5,-3,-75,-16,.,.
COc1ccc(NC(=O)Cn2cnc3c(cnn3-c3ccc(C)c(C)c3)c2=O)c(OC)c1,-2,16*,2,0,1,2,6,-8
C#CCNC(=O)C[C@H]1C[C@@]2(C(=O)OC)C(=C[C@H](COCc3ccccc3)O[C@@H]2C)N(Cc2ccc(Cl)cc2Cl)C1=O,-1,9,5,3,1,6,.,.
O=C(C1=C[C@H](C2CC2)C[C@H](OCc2ccc(CO)cc2)O1)N1CCN(Cc2ccc3c(c2)OCO3)CC1,0,3,3,1,1,-1,.,.
CC(C)(C)OC(=O)N[C@@H]1C=CC(=O)C1,5,5,0,-2,1,1,.,.
C=C(C)C(=O)N1CC2(CC(c3cccc(NC(=O)CC(c4ccccc4)c4ccccc4)c3)=NO2)C[C@H]1C(N)=O (some centres undefined),2,15*,4,4,1,12,2,2
C=CCn1c(=O)c2c(nc3n2CC(C)CN3Cc2ccccc2)n(C)c1=O (centres undefined),-5,17*,-8,-2,1,4,-1,-12
FC(F)(F)c1ccccc1NC(=S)OCCN1CCCC12CCC(c1ccccc1)CC2 (centres undefined),-2,3,-1,5,-1,4,.,.
ON=C1c2ccccc2-c2ccc(F)cc21,-11,-2,-9,0,-4,7,.,.
CN(C)S(=O)(=O)c1cccc(C(=O)N2CCN(Cc3ccccc3)CC2)c1,-5,-3,-4,-2,0,-2,.,.
C=CCSC1=N/C(=C\c2ccc3c(c2)OCO3)C(=O)S1,-1,0,9,-7,-1,0,.,.
CCCCC[C@H](C)N1C[C@H](COCc2ccccc2)Oc2cc(N3CC[C@H](O)C3)ccc2S1(=O)=O,-2,-1,3,7,1,6,.,.
O=C(Nc1ccc2c(c1)OCO2)c1c[nH]c(=O)n(-c2ccc(F)cc2)c1=O,-9,15*,1,-3,-5,-3,5,4
CN(Cc1ccccc1)Cc1c[nH]c2ccccc12,0,17*,6,-2,0,0,-2,-17
O=c1[nH]nc(Cc2ccc(Cl)cc2Cl)c2ccccc12,1,-1,-4,-3,-2,3,.,.
SMILES,PLCb3 inh,Tn6 DDE FP,Tn7 DDE FP,ADAM17 inh,PLC-gamma1 inh,ADAM10 inh,Tn6 DDE ctr,Tn6 DDE conf
O=C(COC(=O)c1cc(-c2cccc3ccccc23)nc2ccccc12)NC1CCS(=O)(=O)C1 (centres undefined),-203,30*,-5,-10,-144,-37,6,20*
O=C(NC1CC1)c1cccc2c1C(=O)c1ccc(N3CCC(N4CCCCC4)CC3)cc1S2(=O)=O,-124,18*,-5,4,-92,-1,-3,0
C[C@@H]1CN([C@@H](C)CO)S(=O)(=O)c2ccc(Br)cc2O[C@@H]1CN(C)Cc1ccc2c(c1)OCO2,1,-2,2,2,3,8,.,.
Cc1cccc(NC(=S)NCc2ccc3c(c2)cc(C)n3C)c1C,-60,23*,-5,5,-40,8,4,-1
O=S(=O)(Nc1cccc(-c2cn3cccnc3n2)c1)c1ccc(-c2ccccc2)cc1,-349,20*,-3,-182,-287,-440,1,-6
CCCCCCCCN1CN2Cc3cc(F)ccc3C2CS1(=O)=O (centres undefined),-2,2,-10,4,-3,8,.,.
O=C(Nc1ccc(Cl)cc1)c1csc(-c2ccccc2)n1,-6,28*,6,-1,-4,4,10,26*
CS(=O)(=O)OC12CCCN(C1)/C(=C/c1ccc(Cl)cc1)C2 (centres undefined),3,8,-2,-1,-2,0,.,.
O=C1c2cccc3c(O)ccc(c23)C(=O)N1Cc1ccccc1,i,24*,-1,-3,i,-14,19*,19*
C#CCNC(=O)C[C@H]1C[C@@]2(C(=O)OC)C(=C[C@H](COCc3ccccc3)O[C@@H]2C)N(Cc2cccc3ccccc23)C1=O,0,6,4,0,-1,3,.,.
COC(=O)c1ccc2c(c1)C(C)(C)C(/C=C/c1ccccc1O)=[N+]2C,i,58*,-20,-40,-318,-49,-34,4
Cc1ccc(-c2[nH]nc(N)c2N=Nc2cccc(Cl)c2C)cc1,1,17*,6,4,4,7,5,0
O=C(CN1C(=O)c2cccnc2Oc2ccc(Cl)cc21)N1CCCC1,-1,16*,3,-2,-2,-6,1,0
N#Cc1ccc(CSc2nnc(-c3ccncc3)n2CCc2ccccc2)cc1,-3,0,0,-3,-3,-4,.,.
